Data taken from ChEMBL document CHEMBL5532717, “Facile Halogenation of Antimicrobial Peptides As Demonstrated by Producing Bromotryptophan-Labeled Nisin Variants with Enhanced Antimicrobial Activity” (2024).
Values after ≈ are worked out from the molar mass of the structure shown. Active and inactive are the calls of the source. The calls are words filed in the database; no cut-off is given here.

Columns and labels:
[1] = tested on: Enterococcus faecalis; assay: Antibacterial activity against vancomycin-reistant Enterococcus faecalis LMG16216 assessed as reduction in bacterial growth by broth microdilution method; format: functional
In short: (§1)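 Broth microdilution MIC: inoculum adjusted to approximately 5 × 10^5 CFU/mL. Plates incubated overnight at 37 °C, or at 30 °C for L. lactis. MIC taken as the lowest concentration with no visible growth.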

[2] = tested on: Enterococcus faecium; assay: Antibacterial activity against vancomycin-resistant Enterococcus faecium LMG16003 assessed as reduction in bacterial growth by broth microdilution method; format: functional
In short: (§2)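 Broth microdilution per standard guidelines; inoculum about 5 × 10^5 CFU/mL. Incubated overnight at 37 °C. MIC taken as lowest concentration with no visible growth.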

[3] = tested on: Lactococcus lactis; assay: Antibacterial activity against Lactococcus lactis MG1363 assessed as reduction in bacterial growth by broth microdilution method; format: functional; in short: as §1
[4] = tested on: Bacillus cereus; assay: Antibacterial activity against Bacillus cereus CH-85 assessed as reduction in bacterial growth by broth microdilution method; format: functional; in short: as §1
[5] = tested on: Staphylococcus aureus; assay: Antibacterial activity against methicillin-resistant Staphylococcus aureus LMG15975 assessed as reduction in bacterial growth by broth microdilution method; format: functional; in short: as §2
[6] = tested on: Staphylococcus aureus; assay: Antibacterial activity against Staphylococcus aureus LMG10147 assessed as reduction in bacterial growth by broth microdilution method; format: functional; in short: as §1
[7] = tested on: Bacillus cereus; assay: Bactericidal activity against Bacillus cereus CH-85 assessed as bacterial cell killing at 15 microg/ml measured for 3 hrs by time-kill assay; format: functional; settings: dose 15.0 µg/ml
In short: (§3)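 B. cereus CH-85 overnight culture diluted 50-fold in LB and grown at 37 °C with aeration to OD600 0.5, then adjusted to 5 × 10^5 cells/mL. Cells exposed to peptide at several concentrations in tubes at 37 °C, 180 rpm; untreated cells as negative control. Aliquots taken at time points, 10-fold serially diluted and plated on LB agar, incubated overnight at 37 °C, CFU/mL counted; triplicate.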

[8] = tested on: Bacillus cereus; assay: Bactericidal activity against Bacillus cereus CH-85 incubated overnight in presence of lipid II by spot-on-lawn assay; format: functional, organism-based
In short: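 B. cereus CH-85 lawn: 0.1% (v/v) overnight-culture inoculum mixed into 1.5% (w/v) LB agar at 45 °C and poured. 5 μL of peptide spotted and dried. Purified lipid II (2 μL) then spotted at the edge of the inhibition halo. Plate incubated overnight at 37 °C and read for lipid II binding.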

[9] = tested on: Bacillus cereus; assay: Bactericidal activity against Bacillus cereus CH-85 at 15 microg/ml measured for 3 hrs by time-kill assay; format: functional, organism-based; settings: dose 15.0 µg/ml; in short: as §3

Row | SMILES | MIC [1] | MIC [2] | MIC [3] | MIC [4] | MIC [5] | MIC [6] | Activity [7] | Activity [8] | Activity [9]
1 | N[C@@H](Cc1c[nH]c2cc(Br)ccc12)C(=O)O | 25 µg/mL (≈ 88.3 µM) | 3.13 µg/mL (≈ 11.1 µM) | 0.08 µg/mL (≈ 0.283 µM) | 6.25 µg/mL (≈ 22.1 µM) | 6.25 µg/mL (≈ 22.1 µM) | 12.5 µg/mL (≈ 44.2 µM) |  |  | 
2 | N[C@@H](Cc1c[nH]c2ccc(Br)cc12)C(=O)O | 12.5 µg/mL (≈ 44.2 µM) | 3.13 µg/mL (≈ 11.1 µM) | 0.04 µg/mL (≈ 0.141 µM) | 3.13 µg/mL (≈ 11.1 µM) | 3.13 µg/mL (≈ 11.1 µM) | 6.25 µg/mL (≈ 22.1 µM) | Active | inactive | Active
3 | CCCCCCCCCC(=O)N[C@@H](Cc1c[nH]c2ccccc12)C(=O)N[C@H](CC(N)=O)C(=O)N[C@@H](CC(=O)O)C(=O)N[C@@H]1C(=O)NCC(=O)N[C@@H](CCCN)C(=O)N[C@@H](CC(=O)O)C(=O)N[C@H](C)C(=O)N[C@@H](CC(=O)O)C(=O)NCC(=O)N[C@H](CO)C(=O)N[C@@H]([C@H](C)CC(=O)O)C(=O)N[C@@H](CC(=O)c2ccccc2N)C(=O)O[C@@H]1C |  |  |  |  |  |  |  | Active | 
4 | N[C@@H](Cc1c[nH]c2ccccc12)C(=O)O [TRYPTOPHAN] | 12.5 µg/mL (≈ 61.2 µM) | 3.13 µg/mL (≈ 15.3 µM) | 0.04 µg/mL (≈ 0.196 µM) | 6.25 µg/mL (≈ 30.6 µM) | 6.25 µg/mL (≈ 30.6 µM) | 6.25 µg/mL (≈ 30.6 µM) |  |  | 
5 | N[C@@H](Cc1c[nH]c2ccc(O)cc12)C(=O)O [OXITRIPTAN] | 12.5 µg/mL (≈ 56.8 µM) | 6.25 µg/mL (≈ 28.4 µM) | 0.08 µg/mL (≈ 0.363 µM) | 6.25 µg/mL (≈ 28.4 µM) | > 12.5 µg/mL | 12.5 µg/mL (≈ 56.8 µM) |  |  | 
